In ChEMBL document CHEMBL1156749 (Bioorg Med Chem Lett, 2009):

Key:
Rattus norvegicus [1] = species on record: Rattus norvegicus; experiment: Selectivity ratio of Ki for rat DAT to Ki for SERT
Procedure, shortened: (§1)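 Ratio of Ki values from rat brain tissue displacement assays: [3H]WIN 35,428 for DAT, [3H]citalopram for SERT, [3H]nisoxetine for NET. Test agents were oxalate salts. Each Ki is the mean of three experiments run in triplicate.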

Rattus norvegicus [2] = species on record: Rattus norvegicus; experiment: Selectivity ratio of Ki for rat NET to Ki for DAT; procedure, shortened: as §1
[3] = target: Sodium-dependent dopamine transporter (Rattus norvegicus, UniProt P23977); experiment: Displacement of [3H]WIN-35428 from DAT in rat brain; assay type: tissue-based
Sodium-dependent dopamine transporter, sequence (P23977 whole entry): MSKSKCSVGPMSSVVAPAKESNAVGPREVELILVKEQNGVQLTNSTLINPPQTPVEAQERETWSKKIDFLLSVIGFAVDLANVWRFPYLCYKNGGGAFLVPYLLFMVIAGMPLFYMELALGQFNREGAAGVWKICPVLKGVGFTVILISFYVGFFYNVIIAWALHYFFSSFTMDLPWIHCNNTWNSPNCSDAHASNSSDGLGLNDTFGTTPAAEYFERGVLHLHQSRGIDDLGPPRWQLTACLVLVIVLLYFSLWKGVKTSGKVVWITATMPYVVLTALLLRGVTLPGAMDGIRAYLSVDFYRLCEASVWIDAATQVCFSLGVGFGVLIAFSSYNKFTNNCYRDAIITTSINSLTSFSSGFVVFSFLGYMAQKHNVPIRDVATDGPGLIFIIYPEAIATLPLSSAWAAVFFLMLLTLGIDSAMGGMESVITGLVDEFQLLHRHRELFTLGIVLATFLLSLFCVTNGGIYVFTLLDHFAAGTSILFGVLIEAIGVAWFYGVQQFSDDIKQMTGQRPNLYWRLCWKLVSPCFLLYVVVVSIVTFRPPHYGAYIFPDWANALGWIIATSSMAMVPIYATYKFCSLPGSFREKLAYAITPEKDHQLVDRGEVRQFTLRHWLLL
Procedure, shortened: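 Radioligand displacement from monoamine transporters in rat brain tissue: [3H]WIN 35,428 for DAT, [3H]citalopram for SERT, [3H]nisoxetine for NET. Test agents were used as oxalate salts, and Ki was derived from displacement. Values are mean ± SEM of three experiments, each run in triplicate.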

Rattus norvegicus [4] = species on record: Rattus norvegicus; experiment: Selectivity ratio of Ki for rat NET to Ki for SERT; procedure, shortened: as §1
[5] = target: Sodium-dependent serotonin transporter (Rattus norvegicus, UniProt P31652); experiment: Displacement of [3H]citalopram from SERT in rat brain; assay type: tissue-based
Sodium-dependent serotonin transporter, sequence (P31652 whole entry): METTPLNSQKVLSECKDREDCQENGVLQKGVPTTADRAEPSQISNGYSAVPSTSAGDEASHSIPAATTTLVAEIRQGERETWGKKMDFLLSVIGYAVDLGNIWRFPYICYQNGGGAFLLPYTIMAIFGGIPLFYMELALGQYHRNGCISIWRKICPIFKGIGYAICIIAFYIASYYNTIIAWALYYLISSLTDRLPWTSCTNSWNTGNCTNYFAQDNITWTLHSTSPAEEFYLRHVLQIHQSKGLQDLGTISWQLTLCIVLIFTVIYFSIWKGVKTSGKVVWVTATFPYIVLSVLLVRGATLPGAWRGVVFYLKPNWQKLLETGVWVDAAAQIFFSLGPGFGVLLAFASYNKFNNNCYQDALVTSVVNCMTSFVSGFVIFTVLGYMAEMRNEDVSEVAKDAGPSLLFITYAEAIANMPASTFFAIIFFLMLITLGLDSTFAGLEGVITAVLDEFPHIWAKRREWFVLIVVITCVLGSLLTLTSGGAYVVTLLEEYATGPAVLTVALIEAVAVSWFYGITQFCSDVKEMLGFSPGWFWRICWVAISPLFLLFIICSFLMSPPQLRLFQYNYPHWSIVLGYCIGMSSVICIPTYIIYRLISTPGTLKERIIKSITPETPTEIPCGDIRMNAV

Transporter = Transporter (Rattus norvegicus, UniProt Q63380); experiment: Displacement of [3H]nisoxetine from NET in rat brain; assay type: tissue-based
Transporter, sequence (Q63380 whole entry): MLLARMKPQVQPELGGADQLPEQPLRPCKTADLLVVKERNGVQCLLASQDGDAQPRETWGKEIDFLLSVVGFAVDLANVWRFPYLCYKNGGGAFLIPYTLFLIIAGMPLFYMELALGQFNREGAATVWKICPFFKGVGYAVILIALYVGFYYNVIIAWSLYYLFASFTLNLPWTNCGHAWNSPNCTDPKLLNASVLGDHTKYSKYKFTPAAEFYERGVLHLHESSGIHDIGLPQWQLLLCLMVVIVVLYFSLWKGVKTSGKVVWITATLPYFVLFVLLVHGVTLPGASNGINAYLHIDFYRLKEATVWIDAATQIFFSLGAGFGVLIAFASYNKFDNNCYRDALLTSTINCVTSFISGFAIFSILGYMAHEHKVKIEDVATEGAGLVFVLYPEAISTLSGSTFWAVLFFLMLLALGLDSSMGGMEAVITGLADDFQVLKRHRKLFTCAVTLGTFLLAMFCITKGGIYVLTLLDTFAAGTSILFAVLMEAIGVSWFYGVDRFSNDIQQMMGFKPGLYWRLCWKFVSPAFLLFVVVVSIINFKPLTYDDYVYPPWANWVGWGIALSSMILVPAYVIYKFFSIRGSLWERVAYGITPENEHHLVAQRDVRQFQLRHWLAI

Row | SMILES | Ratio (Rattus norvegicus [1]) | Ratio (Rattus norvegicus [2]) | Ki [3] | Ratio (Rattus norvegicus [4]) | Ki [5] | Ki (Transporter)
1 | Fc1ccc(C2=CC3CCC(C2)N3)cc1 (centres undefined) | 8.2 | 1.9 | 1060 nM | – | – | –
2 | Clc1ccc(CO[C@@]2(c3ccc(Cl)c(Cl)c3)C[C@H]3CC[C@@H](C2)N3)cc1 | 46 | 5.4 | – | 246 | – | –
3 | Clc1ccc(CO[C@@]2(c3ccc(Cl)cc3)C[C@H]3CC[C@@H](C2)N3)cc1 | 630 | 38 | 63 nM | 23700 | 0.1 nM | 2370 nM
4 | Clc1ccc(CO[C@@]2(c3ccccc3)C[C@H]3CC[C@@H](C2)N3)cc1 | 3.6 | 4.6 | 22 nM | 17 | 6.1 nM | 101 nM
5 | Clc1ccc(CO[C@@]2(c3ccc(Cl)c(Cl)c3)C[C@H]3CC[C@@H](C2)N3)cc1Cl | 601 | 0.87 | 2930 nM | 543 | 4.7 nM | 2550 nM
6 | Clc1ccc(CO[C@@]2(c3ccccc3)C[C@H]3CC[C@@H](C2)N3)cc1Cl | 258 | 62 | 16 nM | 16300 | 0.061 nM | 996 nM
7 | FC(F)(F)c1ccc(C2=CC3CCC(C2)N3)cc1 (centres undefined) | 830 | – | 1490 nM | 432 | 1.8 nM | 777 nM
8 | Clc1ccc([C@]2(OCc3ccccc3)C[C@H]3CC[C@@H](C2)N3)cc1 | 2.7 | 10 | 172 nM | 26 | 65 nM | 1720 nM
9 | C1=C(c2ccccc2)CC2CCC1N2 (centres undefined) | 6.9 | 1.1 | 1220 nM | 7.3 | 176 nM | 1290 nM
10 | FC(F)(F)c1ccc([C@]2(OCc3ccccc3)C[C@H]3CC[C@@H](C2)N3)cc1 | 2.6 | 3.9 | 1390 nM | 10 | 534 nM | 5440 nM
11 | Clc1ccc(C2=CC3CCC(C2)N3)cc1Cl (centres undefined) | 53 | 1.3 | 16 nM | 67 | 0.3 nM | 20 nM
12 | Clc1ccc(C2=CC3CCC(C2)N3)cc1 (centres undefined) | 83 | 0.52 | 231 nM | 43 | 2.8 nM | 120 nM
13 | c1ccc(CO[C@@]2(c3ccccc3)C[C@H]3CC[C@@H](C2)N3)cc1 | 0.47 | – | 117 nM | – | 247 nM | –
14 | Clc1ccc([C@]2(OCc3ccccc3)C[C@H]3CC[C@@H](C2)N3)cc1Cl | 11 | 1.7 | 716 nM | 20 | 62 nM | 1230 nM
